Assay results reported in publication PMC9089800 (RSC Advances, 2018).
Where two headings read alike, the source gives them in different places.

What was measured:
MCF7 = assay: MTT growth inhibition / cytotoxicity assay, MCF7; format: cell-based, human
MDA-MB-231 = assay: MTT growth inhibition / cytotoxicity assay, MDA-MB-231; format: cell-based, human
caspase 9 = assay: Western blot for apoptotic pathway; format: cell-based, human; conditions: MCF7, 24 h; 30 μM of 9, 20 μM of 10
Method in brief: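 MCF7 cells exposed 24 h to DMSO vehicle or test compound. Lysed 20 min on ice in Tris pH 7.4/EDTA/NaCl/NaF/orthovanadate/0.5% Triton X-100, then cleared at 16000 × g at 4 °C. Protein quantified by Bradford; samples boiled in Laemmli buffer. SDS-PAGE, PVDF transfer, 3% milk/TBST block. Anti-caspase 9 overnight at 4 °C; HRP secondary; chemiluminescent detection.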

MCF10A = assay: cells; format: cell-based; conditions: 48 h; for IC50: Homo sapiens, MCF-10A, read-out: IC50 in μM MCF10A; for cytotoxic effect on normal breast epithelial MCF10A cells (in words): MTT
MCF7 cells [1] = assay: Cell cycle analysis by FACS; format: cell-based, human; conditions: MCF7, 24 h; 30 μM of 9, 20 μM of 10
Method in brief: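 Cells seeded a day before; treated 24 h with test compound or DMSO vehicle (final DMSO <0.02%). Cells trypsinised, pelleted at 4 °C, fixed overnight at 4 °C in chilled 95% ethanol, and PBS-washed. Stained with propidium iodide plus RNase in PBS/2 mM MgCl2 for 20 min at 37 °C, then acquired by flow cytometry. Three repeats; mean sub-G1 population plotted.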

MCF7 cells [2] = assay: DNA fragmentation assay; format: cell-based, human; conditions: MCF7, 24 h; 30 μM of 9, 20 μM of 10
MCF7 cells [3] = assay: Immunostaining; format: cell-based, human; conditions: IC50 concentration, 12 hours
Method in brief: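 Cells grown overnight as a monolayer on coverslips, then exposed to test compound for 12 h. Fixed in 3.7% formaldehyde for 20 min at room temperature in the dark. Permeabilised with 0.5% Tween-20 for 30 min, then blocked with 3% BSA. Stained 1 h with anti-α-tubulin, then 1 h with Alexa Fluor 594 secondary. DNA counterstained with Hoechst; mounted in DABCO/glycerol.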

[4] = Homo sapiens, MCF7, 48 h, read-out: IC50 in μM MCF7, MTT, 48 h, 0–100 μM
[5] = read-out: IC50 in μM MCF7, MTT, 48 h, 0–100 μM

Structure (SMILES): C=C1[C@@H]2[C@H]3OC(=O)C(=C)[C@@H]3CCC(=C)[C@@H]2C[C@@H]1O [Compound 2, Zaluzanin C]
- IC50 (MCF7; [4]): > 100 µM
- IC50 in μM MCF7 (MCF7; MTT, 48 h, 0–100 μM): inactive
- IC50 in μM MDA-MB-231 (MDA-MB-231; 48 h, 0–100 μM): inactive

Structure (SMILES): C=C1[C@@H]2[C@H]3OC(=O)[C@@H](CN[C@H](C)c4cccc5ccccc45)[C@@H]3CCC(=C)[C@@H]2C[C@@H]1OC(C)=O [Compound 9, (3R,3aS,6aR,8S,9aR,9bS)-6,9-Dimethylene-3-((((R)-1-(naphthalen-1-yl)ethyl)amino)methyl)-2-oxododecahydroazuleno[4,5-b]furan-8-yl acetate]
- apoptotic pathway (caspase 9 immunoblot) (caspase 9): cleavage of caspase 9
- IC50 (MCF7; [4]): < 50 µM
- IC50 (MCF7; [5]): 30 ± 0.7 µM
- IC50 (MCF10A): 42 ± 4.1 µM
- cytotoxic effect on normal breast epithelial MCF10A cells (in words) (MCF10A): potent cytotoxic effect
- apoptotic (sub-G1) population (MCF7 cells [1]): significantly increased the apoptotic populations
- fragmentation of genomic DNA (ladder on agarose gel) (MCF7 cells [2]): substantial fragmented DNA ladder
- DNA fragmentation by Hoechst staining, tubulin morphology (MCF7 cells [3]): fragmented DNA

Structure (SMILES): C=C1[C@@H]2[C@H]3OC(=O)[C@@H](CN[C@H](C)c4cccc5ccccc45)[C@@H]3CCC(=C)[C@@H]2C[C@@H]1O [Compound 10, (3R,3aS,6aR,8S,9aR,9bS)-8-Hydroxy-6,9-dimethylene-3-((((R)-1-(naphthalen-1-yl)ethyl)amino)methyl)decahydroazuleno[4,5-b] furan-2(3H)-one]
- apoptotic pathway (caspase 9 immunoblot) (caspase 9): cleavage of caspase 9
- IC50 (MCF10A): > 100 µM
- cytotoxic effect on normal breast epithelial MCF10A cells (in words) (MCF10A): minimal cytotoxic effect
- apoptotic (sub-G1) population (MCF7 cells [1]): significantly increased the apoptotic populations
- fragmentation of genomic DNA (ladder on agarose gel) (MCF7 cells [2]): substantial fragmented DNA ladder
- DNA fragmentation by Hoechst staining, tubulin morphology (MCF7 cells [3]): fragmented DNA

Structure (SMILES): C=C1[C@@H]2[C@H]3OC(=O)[C@@H](CN4CCC(O)CC4)[C@@H]3CCC(=C)[C@@H]2C[C@@H]1O [Compound 14, (3R,3aS,6aR,8S,9aR,9bS)-8-Hydroxy-3-((4-hydroxypiperidin-1-yl)methyl)-6,9-di-methylenedecahydroazuleno[4,5-b]furan-2(3H)-one]
- IC50 (MCF7; [4]): < 50 µM
- IC50 (MCF7; [5]): 40 ± 2.16 µM
- IC50 (MCF10A): > 50 µM
- apoptotic (sub-G1) population (MCF7 cells [1]): induced apoptosis to a lesser extent
- IC50 (MDA-MB-231; read-out: IC50 in μM MDA-MB-231, 48 h, 0–100 μM): 25 ± 2.3 µM

Structure (SMILES): C=C1[C@@H]2[C@H]3OC(=O)/C(=C/c4ccc(C)cc4[N+](=O)[O-])[C@@H]3CCC(=C)[C@@H]2C[C@@H]1OC(C)=O [Compound 34, (3aS,6aR,8S,9aR,9bS)-3-((E)-4-Methyl-2-nitrobenzylidene)-6,9-dimethylene-2-oxododecahydroazuleno[4,5-b]furan-8-yl acetate]
- IC50 (MCF7; [4]): > 100 µM
